Assay outcomes deposited in PubChem BioAssay by several laboratories.
Sampled rows, rich in hits. Any-hit rate of the full collection: about 1.4%.
UCH37 DUB inh = human UCH37 deubiquitinating enzyme inhibition; 330,000 tested, 0.33% active; AID 588478; purified proteasome/UCH37, Ub-AMC cleavage fluorescence; inhibition, % (no concentration beside the values); Q9Y5K5;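 active = mean inhibition over replicate wells above about 20%, limit read from the data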;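 also: 0% = compound-free wells with enzyme and 100% = wells lacking proteasome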
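Assay system: Proteasome-bound UCH37. Buffer or medium: pH 7.4 Tris-HCl (50 mM) with ovalbumin, ATP-MgCl2, DTT. Incubation: 30 min preincubation with enzyme, 25 min cleavage at room temperature. Measured by: fluorescence, ex 355 nm, em 460 nm. Read-out basis: percent inhibition. Control set: wells without proteasome as full block, compound-free enzyme plus substrate as uninhibited.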
ATG4B inh = inhibitors of human ATG4B cysteine protease; Q9Y4P1; ATG4B cleavage of LC3-PLA2, NBD-HPC fluorescence, 1 h; inhibition, % at 8.33 µM; 340,000 tested, 0.51% active; AID 504462; in the data active = inhibition above about 40%
Target sequence (Q9Y4P1 whole entry, looked up): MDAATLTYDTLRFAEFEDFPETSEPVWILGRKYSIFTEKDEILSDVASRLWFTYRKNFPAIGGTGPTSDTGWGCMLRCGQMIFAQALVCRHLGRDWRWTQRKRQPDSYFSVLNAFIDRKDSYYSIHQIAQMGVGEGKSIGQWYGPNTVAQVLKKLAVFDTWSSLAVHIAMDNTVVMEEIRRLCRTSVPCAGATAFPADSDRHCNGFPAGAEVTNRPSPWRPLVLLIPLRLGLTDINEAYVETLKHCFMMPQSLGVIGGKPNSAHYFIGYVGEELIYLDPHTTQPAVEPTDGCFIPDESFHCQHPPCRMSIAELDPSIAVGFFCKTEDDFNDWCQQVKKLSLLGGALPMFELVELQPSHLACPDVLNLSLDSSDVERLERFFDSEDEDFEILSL
TbMetRS inhib = Trypanosoma brucei MetRS inhibition; inhibition, % at 11.9 µM; purified T. brucei MetRS, ATP depletion, Kinase-Glo luminescence; 360,000 tested, 0.4% active;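 active = inhibition above a per-plate cutoff of the control wells' mean inhibition plus 3 SD, cut at about 5.5% in these data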;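 also: 0% = DMSO wells median and 100% = median of wells with control inhibitor compound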
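Assay system: T. brucei methionyl-tRNA synthetase, purified | Medium: HEPES buffer with MgCl2, KCl, DTT, spermine, BSA, pyrophosphatase | Compound: 11.9 µM single point | Incubation: 15 min enzyme-compound preincubation, 2 h reaction, 10 min detection, 25 °C | Measured by: Kinase-Glo luciferase luminescence reporting remaining unconsumed ATP | Measure: % inhibition normalized to control-well medians | Replication: Singlicate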
Rin1 Abl inh = blocks binding of human Rin1 to Abl; P00519+Q13671; TR-FRET Rin1/Abl binding, biochemical; inhibition, % at 7.35 µM; 360,000 tested, 0.4% active; in the data active = inhibition above about 5%, passing the limit was not always enough
ATG4B confirm = confirmation of human ATG4B inhibitors; shares compounds with ATG4B inh; ATG4B protease fluorescent substrate cleavage assay; inhibition, % at 8.33 µM; 320 tested, 92% active; in the data active = inhibition above about 39%
PLA2 ctr = counter-screen for ATG4B inhibitors: human phospholipase A2 | shares compounds with ATG4B inh | purified PLA2, NBD-C6-HPC fluorescence, 45 min | inhibition, % at 8.33 µM | 1,600 tested, 66% active; in the data active = inhibition above about 50%
Target sequence (P04054 whole entry, looked up): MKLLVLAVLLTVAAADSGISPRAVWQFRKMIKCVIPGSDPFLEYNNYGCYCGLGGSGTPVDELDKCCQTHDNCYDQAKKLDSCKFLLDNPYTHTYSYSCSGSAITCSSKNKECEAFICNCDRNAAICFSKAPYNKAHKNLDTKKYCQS
The depositor's hits bear a star.

Screening O=C(COC(=O)c1cccc(S(=O)(=O)NCc2ccccc2)c1)c1ccccc1 returned UCH37 DUB inh 3, ATG4B inh 47*, TbMetRS inhib -1, Rin1 Abl inh -2 and PLA2 ctr 55*.
`COc1ccc(C(=O)/C=C/c2ccc(OCc3ccccc3)cc2)cc1CSCC(=O)O` gave UCH37 DUB inh -30, ATG4B inh 49*, TbMetRS inhib 0, Rin1 Abl inh -1 and PLA2 ctr 69*.
Screening COc1cc(OC)cc(-c2nc3ccccc3c(=O)n2OC(=O)c2ccccc2C)c1 returned UCH37 DUB inh 4, ATG4B inh 45*, TbMetRS inhib 0, Rin1 Abl inh -1, ATG4B confirm 67* and PLA2 ctr 31.
For N#Cc1cnn(-c2nc(SCc3ccccc3)nc3sc4c(c23)CCCC4)c1N the results were UCH37 DUB inh -2, ATG4B inh 43*, TbMetRS inhib -1, Rin1 Abl inh -2 and PLA2 ctr 59*.
For COc1ccc(C2=NNC(c3cccs3)=Nc3ccc(OC)cc32)cc1 the results were UCH37 DUB inh -7, ATG4B inh 55*, TbMetRS inhib 0, Rin1 Abl inh 0 and PLA2 ctr 60*.
Screening CCc1ccc(NC(=O)Nn2cnnc2)cc1 returned UCH37 DUB inh -1, ATG4B inh 5, TbMetRS inhib 0 and Rin1 Abl inh 1.
`CC(=O)Cc1nsc(NC(=O)c2ccc(F)cc2)n1` gave UCH37 DUB inh 2, ATG4B inh -2, TbMetRS inhib 0 and Rin1 Abl inh -3.
CC(=O)NN1C(=O)/C(=C\c2ccc(Br)o2)SC1=S was read as UCH37 DUB inh 7, ATG4B inh 9, TbMetRS inhib 1 and Rin1 Abl inh 1.
Screening Cc1cccc(C)c1OCc1cc(C(=O)N2CCN(c3ccccn3)CC2)no1 returned UCH37 DUB inh 5, ATG4B inh 57*, TbMetRS inhib 0, Rin1 Abl inh 1 and PLA2 ctr 53*.
Screening COc1ccc(N2C(=O)C(CC(=O)Nc3ccccc3)N(Cc3cccs3)C2=O)cc1 (stereo not given) returned UCH37 DUB inh 6, ATG4B inh 1, TbMetRS inhib 0 and Rin1 Abl inh -3.
Screening O=C(Nc1cccc(Cl)c1)c1cc(-c2ccco2)on1 returned UCH37 DUB inh 0, ATG4B inh 2, TbMetRS inhib 1 and Rin1 Abl inh -3.
COc1ccc(Br)cc1/C=C(\C(=O)O)c1ccc(S(=O)(=O)N2CCCC2)s1 was read as UCH37 DUB inh 3, ATG4B inh 67*, TbMetRS inhib 0, Rin1 Abl inh 0 and PLA2 ctr 76*.
For Cc1ccc(CC(=O)N2CCN(c3cccc(C(F)(F)F)c3)CC2)cc1 the results were UCH37 DUB inh 3, ATG4B inh 10, TbMetRS inhib 0 and Rin1 Abl inh 0.
`CCn1c(O)c(/C=C2\C=Nc3ccccc32)sc1=Nc1ccccc1` gave UCH37 DUB inh 4, ATG4B inh 43*, TbMetRS inhib -1, Rin1 Abl inh -1 and PLA2 ctr 29.
CCc1ccccc1OCC(=O)Nc1cc(S(=O)(=O)N(CC)CC)ccc1N1CCOCC1 was read as UCH37 DUB inh 2, ATG4B inh 54*, TbMetRS inhib 0, Rin1 Abl inh -1 and PLA2 ctr 92*.
Screening O=C(NC(=S)Nc1cc(-c2nc3ccccc3[nH]2)ccc1Cl)c1ccc2c(c1)OCO2 returned ATG4B inh 52*, TbMetRS inhib -1, Rin1 Abl inh -2 and PLA2 ctr 60*.
O=C(O)Cc1cn(Cc2cccc(Cl)c2)c2ccccc12 was read as UCH37 DUB inh 6, ATG4B inh 1, TbMetRS inhib -2 and Rin1 Abl inh -4.
COc1ccccc1N1CCN(C(=O)C(=O)c2c(C)n(C)c3ccccc23)CC1 was read as UCH37 DUB inh 5, ATG4B inh -12, TbMetRS inhib 0 and Rin1 Abl inh -3.
CCc1ccccc1NC(=S)NCCSc1ccc(Cl)cc1 was read as UCH37 DUB inh 1, ATG4B inh 66*, TbMetRS inhib 0, Rin1 Abl inh -1 and PLA2 ctr 80*.
`Cc1cccc(N=C2NC(=O)/C(=C/c3cccn3C)S2)c1` gave UCH37 DUB inh 2, ATG4B inh 12, TbMetRS inhib 0 and Rin1 Abl inh -4.
Cc1ccc(S(=O)(=O)Oc2ccc(C(c3c(C)[nH][nH]c3=O)c3c(C)[nH][nH]c3=O)cc2)cc1 was read as UCH37 DUB inh 6, ATG4B inh 70*, TbMetRS inhib -1, Rin1 Abl inh 3 and PLA2 ctr 68*.
CCC(CO)NCc1sccc1C (stereo not given) was read as UCH37 DUB inh -1, ATG4B inh -7, TbMetRS inhib 0 and Rin1 Abl inh 1.
For CCNc1nc(-c2cc(C)n(Cc3ccco3)c2C)cs1 the results were UCH37 DUB inh -1, ATG4B inh -6, TbMetRS inhib 0 and Rin1 Abl inh 2.
Screening C#CCOCCOCCOCCNc1nc(N2CCN(C(=O)CCCCCCCCCCNC(=O)[C@H](CO)n3cc(CCCSC)nn3)CC2)nc(N2CCN(C(=O)CCCCCCCCCCNC(=O)[C@H](CCCCN)n3cc(CCO)nn3)CC2)n1 returned UCH37 DUB inh 3, ATG4B inh -4, TbMetRS inhib 0 and Rin1 Abl inh 10.
Cc1ccc(S(=O)(=O)Nc2ccccc2C(=O)Nc2nc(-c3ccc(F)cc3)cs2)cc1 was read as UCH37 DUB inh -63, ATG4B inh 47*, TbMetRS inhib 0, Rin1 Abl inh 1 and PLA2 ctr 60*.
Screening CC(C)Oc1ccc(F)cc1-c1cc(C(=O)NC2CCCCC2)[nH]n1 returned TbMetRS inhib 0 and Rin1 Abl inh 2.
For CC(/C=C/C=C/c1ccccc1)=N\NC(=O)c1cccnc1 the results were ATG4B inh -10, TbMetRS inhib -1 and Rin1 Abl inh 3.
COC(=O)C1=C(C)N(CCCC(=O)O)C(=O)NC1c1cc2c(cc1[N+](=O)[O-])OCO2 (stereo not given) was read as UCH37 DUB inh 3, ATG4B inh 4, TbMetRS inhib 0 and Rin1 Abl inh 8.
For COc1ccccc1C(=O)Nc1cc2c(cc1C(=O)O)OCCCO2 the results were UCH37 DUB inh 5, ATG4B inh 0, TbMetRS inhib 0 and Rin1 Abl inh 0.
Cc1c(Cl)c([N+](=O)[O-])nn1CCCC(=O)Nc1ccc(Cl)cc1Cl was read as UCH37 DUB inh 5, ATG4B inh 67*, TbMetRS inhib -1, Rin1 Abl inh 2 and PLA2 ctr 54*.
O=C(c1nn(Cc2ccccc2)c(=O)c2ccccc12)N1CCN(C/C=C/c2ccccc2)CC1 was read as UCH37 DUB inh -5, ATG4B inh 49*, TbMetRS inhib 0, Rin1 Abl inh -1 and PLA2 ctr 55*.
